Test results published in ChEMBL document CHEMBL2040715, “Discovery of a Potent HIV Integrase Inhibitor that Leads to a Prodrug with Significant anti-HIV Activity” (ACS Med Chem Lett, 2011).

Key:
[1] = Metabolic stability in human liver microsomes assessed as compound remaining at 200 uM incubated for 3 mins prior to NADPH-addition measured after 3 hrs by RP-HPLC analysis; assay type: ADME, Microsome; conditions: read-out: Stability
Outline: (§1)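 Pooled human liver microsomes were preincubated with test compound, and the reaction was started with NADPH at 37 °C. Samples were taken at several times up to 3 h and quenched with cold acetonitrile. Precipitated protein was removed by centrifugation, then HPLC with UV detection measured parent remaining, from which the in vitro half-life was derived.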

[2] = target: T1, UDP-glucuronosyltransferase 1A4 (Homo sapiens, UniProt P22310); test: Activity at UGT1A4 in human liver microsomes at 50 uM incubated for 3 mins prior to NADPH-addition measured up to 120 mins by HPLC/UV analysis; assay type: ADME, Microsome
T1 sequence (P22310 whole entry): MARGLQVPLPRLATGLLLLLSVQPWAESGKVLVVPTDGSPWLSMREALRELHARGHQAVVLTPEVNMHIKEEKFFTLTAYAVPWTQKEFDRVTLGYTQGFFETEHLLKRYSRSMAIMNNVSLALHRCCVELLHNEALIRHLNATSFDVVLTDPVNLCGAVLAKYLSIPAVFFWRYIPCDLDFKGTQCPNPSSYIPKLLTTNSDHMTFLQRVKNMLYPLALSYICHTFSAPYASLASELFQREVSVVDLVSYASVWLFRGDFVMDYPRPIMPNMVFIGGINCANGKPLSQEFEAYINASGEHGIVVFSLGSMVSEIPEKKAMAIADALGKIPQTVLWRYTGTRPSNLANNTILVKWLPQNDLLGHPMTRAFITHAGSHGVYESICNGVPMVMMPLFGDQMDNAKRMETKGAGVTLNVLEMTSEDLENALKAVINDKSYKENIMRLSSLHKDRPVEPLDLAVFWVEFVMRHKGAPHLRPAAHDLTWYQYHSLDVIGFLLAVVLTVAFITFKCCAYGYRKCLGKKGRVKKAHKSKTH

[3] = system: Liver microsomes; test: Half life in human liver microsomes at 200 uM incubated for 3 mins prior to NADPH-addition by RP-HPLC analysis; assay type: ADME, Microsome; conditions: 0.05 h; outline: as §1
[4] = target: T2, UDP-glucuronosyltransferase 1A9 (Homo sapiens, UniProt O60656); test: Activity at UGT1A9 in human liver microsomes at 50 uM incubated for 3 mins prior to NADPH-addition measured up to 120 mins by HPLC/UV analysis; assay type: ADME, Microsome
T2 sequence (O60656 whole entry): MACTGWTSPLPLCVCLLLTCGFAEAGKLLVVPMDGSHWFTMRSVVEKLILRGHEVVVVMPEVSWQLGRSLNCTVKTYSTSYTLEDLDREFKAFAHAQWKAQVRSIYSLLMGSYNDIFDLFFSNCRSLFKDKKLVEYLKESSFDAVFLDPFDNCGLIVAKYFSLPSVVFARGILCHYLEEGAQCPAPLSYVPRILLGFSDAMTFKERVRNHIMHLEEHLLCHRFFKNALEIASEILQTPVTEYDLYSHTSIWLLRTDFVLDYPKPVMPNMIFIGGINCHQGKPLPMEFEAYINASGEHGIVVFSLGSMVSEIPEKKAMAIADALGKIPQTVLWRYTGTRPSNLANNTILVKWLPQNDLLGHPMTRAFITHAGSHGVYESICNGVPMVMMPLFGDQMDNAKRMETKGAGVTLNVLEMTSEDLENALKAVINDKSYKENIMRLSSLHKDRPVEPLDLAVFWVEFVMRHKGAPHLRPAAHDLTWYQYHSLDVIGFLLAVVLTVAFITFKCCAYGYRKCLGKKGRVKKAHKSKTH

[5] = system: Liver microsomes; test: Drug metabolism in human liver microsomes assessed as 3-acetyl-5-(2,4-difluorobenzyl)-1-(2-fluorobenzyl)pyridin-2(1H)-one production at 200 uM incubated for 3 mins prior to NADPH-addition by RP-HPLC analysis; assay type: ADME, Microsome; conditions: 0.05 h
[6] = target: T3, Cytochrome P450 3A4 (Homo sapiens, UniProt P08684); test: Inhibition of CYP3A4 in human liver microsomes using triazolam as substrate incubated for 3 mins prior to NAPDH-addition measured after 30 mins by RP-HPLC analysis; assay type: ADME, Microsome
T3 sequence (P08684 whole entry): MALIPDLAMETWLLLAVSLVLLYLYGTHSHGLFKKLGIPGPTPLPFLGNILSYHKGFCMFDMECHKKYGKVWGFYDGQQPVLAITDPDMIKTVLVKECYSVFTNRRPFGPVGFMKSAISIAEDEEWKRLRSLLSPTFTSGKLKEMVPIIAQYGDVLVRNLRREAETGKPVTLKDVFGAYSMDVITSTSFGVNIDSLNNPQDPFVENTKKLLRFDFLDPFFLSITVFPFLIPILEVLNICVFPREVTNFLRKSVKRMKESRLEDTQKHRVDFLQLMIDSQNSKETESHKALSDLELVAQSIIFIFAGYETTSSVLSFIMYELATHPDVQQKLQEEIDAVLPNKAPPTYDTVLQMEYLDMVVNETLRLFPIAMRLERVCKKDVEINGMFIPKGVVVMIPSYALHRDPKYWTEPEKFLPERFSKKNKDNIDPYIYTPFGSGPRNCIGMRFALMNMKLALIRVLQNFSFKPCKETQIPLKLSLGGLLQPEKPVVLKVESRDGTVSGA
Outline: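 For CYP3A4 with triazolam as substrate (50 mM stock; 200 μM listed), pooled human liver microsomes were used at 0.4 mg/mL protein. Incubation was 30 min with varying inhibitor concentrations, and IC50 came from kinetic analysis.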

[7] = target: T4, Cytochrome P450 2C8 (Homo sapiens, UniProt P10632); test: Activation of CYP2C8 in human liver microsomes incubated for 3 mins prior to NAPDH-addition measured after 30 mins by RP-HPLC analysis; assay type: ADME, Microsome; conditions: 0.5 h
T4 sequence (P10632 whole entry): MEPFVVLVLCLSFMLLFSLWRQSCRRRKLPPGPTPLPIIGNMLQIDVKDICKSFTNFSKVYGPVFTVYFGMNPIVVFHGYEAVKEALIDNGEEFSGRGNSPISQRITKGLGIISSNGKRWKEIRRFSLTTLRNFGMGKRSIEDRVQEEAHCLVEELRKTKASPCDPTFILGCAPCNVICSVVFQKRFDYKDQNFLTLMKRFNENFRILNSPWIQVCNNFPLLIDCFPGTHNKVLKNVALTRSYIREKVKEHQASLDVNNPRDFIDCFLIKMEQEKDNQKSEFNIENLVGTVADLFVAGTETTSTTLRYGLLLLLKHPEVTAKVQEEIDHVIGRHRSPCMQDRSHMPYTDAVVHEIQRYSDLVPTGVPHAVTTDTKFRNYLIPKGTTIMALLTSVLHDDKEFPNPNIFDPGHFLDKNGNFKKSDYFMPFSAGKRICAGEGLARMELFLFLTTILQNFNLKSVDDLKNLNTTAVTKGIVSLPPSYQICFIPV

[8] = system: Human immunodeficiency virus 1; test: Antiviral activity against HIV1 infected in MAGI cells by beta-galactosidase reporter gene assay; assay type: functional, organism-based; conditions: Human immunodeficiency virus 1, MAGI
Outline: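 HIV-1 infection of MAGI cells, with raltegravir as the MOI-sensitive positive control validating each run. EC50 and EC90 were determined.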

[9] = target: T3, Cytochrome P450 3A4; test: Activation of CYP3A4 in human liver microsomes incubated for 3 mins prior to NAPDH-addition measured after 30 mins by RP-HPLC analysis; assay type: ADME, Microsome; conditions: 0.5 h

O=C(O)/C(O)=C/C(=O)c1cc(Cc2ccc(F)cc2F)cn(Cc2ccccc2F)c1=O
remaining at 3 h, 200 µM [1]: 80% | Activity [2]: Not Active | t1/2 [3]: > 3 h | Activity [4]: Not Active | Drug metabolism [5]: Active | IC50 [6]: > 200 µM | Activity [7]: Not Active | EC50 [8]: 0.5 µM | Activity [9]: Not Active
